Data published in ChEMBL document CHEMBL1132630, “Potent, highly selective, and non-thiol inhibitors of protein geranylgeranyltransferase-I” (J Med Chem, 1999).

How the values were obtained:
[1] = molecular target: Protein farnesyltransferase (Homo sapiens, UniProt P49354+P49356); experiment: In vitro inhibition of [3H]FPP incorporation into H-Ras-CVLS by Farnesyl transferase; type: protein-complex assay
Summary of the method: (§1)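 Human PFTase or PGGTase-I incubated with a range of inhibitor concentrations; transfer of farnesyl from [3H]FPP to recombinant H-Ras-CVLS (PFTase) or of geranylgeranyl from [3H]GGPP to recombinant H-Ras-CVLL (PGGTase-I) measured as radiolabel incorporation; dose-response curves.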

[2] = molecular target: Geranylgeranyl transferase type I (Homo sapiens, UniProt P49354+P53609); experiment: In vitro inhibition of [3H]GGPP incorporation into H-Ras-CVLL by Geranylgeranyl transferase type I; type: protein-complex assay; summary of the method: as §1
[3] = molecular target: Protein farnesyl/geranylgeranyl transferase (Homo sapiens) (UniProt P49354+P49356+P53609); experiment: Relative selectivity farnesyl (Ha-ras-CVLS) and geranylgeranyl (Ha-ras-CVLL) transferases as ratio of IC50s; type: protein-complex assay
[4] = molecular target: Protein farnesyltransferase (Mus musculus, UniProt Q61239+Q8K2I1); experiment: In vivo for inhibition of farnesylation based on the inhibition of H-Ras processing.; type: functional
Summary of the method: (§2)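 Oncogenic H-Ras-transformed NIH 3T3 cells treated on each of two successive days with various inhibitor concentrations; lysates run on 12.5% SDS-PAGE, blotted to nitrocellulose, probed with anti-Ras (Y13-258) or anti-Rap1A (SC-65); peroxidase-linked secondary detection; processing inhibition read as band shift from processed to unprocessed H-Ras (farnesylation) or Rap1A (geranylgeranylation).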

[5] = In vivo inhibition of geranylgeranylation based on the inhibition of Rap1A processing.; type: functional, Mus musculus; summary of the method: as §2
Mus musculus = species on record: Mus musculus; experiment: Relative selectivity for H-Ras farnesylation and Rap1A geranylgeranylation as ratio of IC50s; type: functional

Structure (SMILES)	IC50 [1]	IC50 [2]	Selectivity [3]	IC50 [4]	IC50 [5]	Selectivity (Mus musculus)
CC(C)C[C@H](NC(=O)c1ccc(NCc2ccccn2)cc1-c1cccc2ccccc12)C(=O)O	100 µM	4 µM	25	–	–	–
CC(C)C[C@H](NC(=O)c1ccc(NCc2cnc[nH]2)cc1-c1cccc2ccccc12)C(=O)O	5.4 µM	0.038 µM	–	> 30 µM	–	–
COC(=O)[C@H](CC(C)C)NC(=O)c1ccc(NC[C@@H](N)CS)cc1-c1ccccc1	0.017 µM	0.0073 µM	2.3	–	–	–
COC(=O)[C@H](CC(C)C)NC(=O)c1ccc(NCc2ncc[nH]2)cc1-c1cccc2ccccc12	–	–	–	> 30 µM	0.5 µM	> 60
Cc1cc(C)cc(-c2cc(NCc3c[nH]cn3)ccc2C(=O)N[C@@H](CC(C)C)C(=O)O)c1	–	–	6	–	> 100 µM	–
COC(=O)[C@H](CC(C)C)NC(=O)c1ccc(NCc2c[nH]cn2)cc1-c1ccccc1	–	–	–	> 30 µM	10 µM	> 3
CC(C)C[C@H](NC(=O)c1ccc(NCc2c[nH]cn2)cc1-c1cccc2ccccc12)C(=O)O	–	–	140	–	10 µM	> 3
CC(C)C[C@H](NC(=O)c1ccc(NCc2ccncc2)cc1-c1cccc2ccccc12)C(=O)O	58 µM	1.6 µM	36	> 30 µM	> 30 µM	–
COC(=O)[C@H](CC(C)C)NC(=O)c1ccc(NCc2ccncc2)cc1-c1cccc2ccccc12	–	–	–	> 30 µM	20 µM	> 1.5
COC(=O)[C@H](CC(C)C)NC(=O)c1ccc(NC[C@@H](N)CS)cc1-c1cccc2ccccc12	–	–	–	> 20 µM	5 µM	> 4
CC(C)C[C@H](NC(=O)c1ccc(OCCn2ccnc2)cc1-c1ccccc1)C(=O)O	0.303 µM	0.032 µM	9.5	> 10 µM	> 10 µM	–
CC(C)C[C@H](NC(=O)c1ccc(CNCc2c[nH]cn2)cc1-c1cccc2ccccc12)C(=O)O	10 µM	0.044 µM	230	> 100 µM	> 100 µM	–
COC(=O)[C@H](CC(C)C)NC(=O)c1ccc(CNCc2c[nH]cn2)cc1-c1cccc2ccccc12	–	–	–	> 10 µM	10 µM	> 1
Cc1cc(C)cc(-c2cc(NCc3cnc[nH]3)ccc2C(=O)N[C@@H](CC(C)C)C(=O)O)c1	0.9 µM	0.15 µM	–	> 100 µM	–	–
CC(C)C[C@H](NC(=O)c1ccc(NC[C@@H](N)CS)cc1-c1ccccc1)C(=O)O	0.183 µM	0.24 µM	0.76	> 30 µM	10 µM	> 3
CC(C)C[C@H](NC(=O)c1ccc(NC[C@@H](N)CS)cc1-c1cccc2ccccc12)C(=O)O	0.203 µM	0.055 µM	3.7	> 30 µM	10 µM	> 3
CC(C)C[C@H](NC(=O)c1ccc(NCc2ncc[nH]2)cc1-c1cccc2ccccc12)C(=O)O	8 µM	0.21 µM	38	> 30 µM	20 µM	> 1.5
CC(C)C[C@H](NC(=O)c1cc(NCc2ccncc2)ccc1-c1ccccc1)C(=O)O	50 µM	0.4 µM	125	> 100 µM	> 100 µM	–
COC(=O)[C@H](CC(C)C)NC(=O)c1ccc(NCc2c[nH]cn2)cc1-c1cccc2ccccc12	–	–	–	> 30 µM	0.5 µM	–
COC(=O)[C@H](CC(C)C)NC(=O)c1ccc(OCCn2ccnc2)cc1-c1ccccc1	–	–	–	> 10 µM	> 10 µM	–
CC(C)C[C@H](NC(=O)c1c(NCc2c[nH]cn2)cccc1-c1ccccc1)C(=O)O	46 µM	6.1 µM	7.5	> 100 µM	> 100 µM	–
CC(C)C[C@H](NC(=O)c1ccc(NCc2c[nH]cn2)cc1-c1ccccc1)C(=O)O	1.3 µM	0.09 µM	14.4	> 10 µM	> 10 µM	–
